# Data: ChEMBL document CHEMBL1926565, “Synthesis, antiproliferative activities and telomerase inhibition evaluation of novel asymmetrical 1,2-disubstituted amidoanthraquinone derivatives” (Eur J Med Chem, 2012)
# Activity calls are given as the source filed them. The calls are words filed in the database; no cut-off is given here.
# Legend:
# PC-3 = assay: Cytotoxicity against human PC3 cells after 48 hrs by SRB assay; type: functional, cell-based; conditions: PC-3, 48 h
# Outline: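 PC-3 cells grown in RPMI1640 with 10% FBS at 37 °C, 5% CO₂. Seeded in medium with 5% FBS; after 24 h, one plate fixed with 10% TCA as T₀. Compound or 0.1% DMSO vehicle added for 48 h, then TCA fixation and 0.4% SRB in 1% acetic acid. Dye solubilized in 10 mM Trizma base, absorbance read at 515 nm. IC50 is the concentration giving 50% reduction of the protein gain in controls.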
# [1] = Growth of human H1299 cells at 1 uM after 48 hrs by MTT assay; conditions: NCI-H1299, 48 h
# [2] = Growth of human H1299 cells at 10 uM after 48 hrs by MTT assay; conditions: NCI-H1299, 48 h
# [3] = molecular target: Telomerase reverse transcriptase (Homo sapiens) (UniProt O14746); assay: Residual activity of human TERT in H1299 cells at 100 uM after 24 hrs by SEAP reporter gene assay
# [4] = Growth of human H1299 cells at 100 uM 48 hrs by MTT assay; conditions: NCI-H1299, 48 h
# [5] = molecular target: Telomerase reverse transcriptase (Homo sapiens) (UniProt O14746); assay: Inhibition of telomerase activity in human H1299 cell free extract at 10 uM by modified TRAP assay
# Outline: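 TRAP assay using total cell lysate from H1299 lung cancer cells as the telomerase source, with protein measured against BSA standards. Compounds tested at 10 µM. Controls were lysate without inhibitor (positive) and RNase A-treated extract without inhibitor (negative).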
# [6] = molecular target: Telomerase reverse transcriptase (Homo sapiens) (UniProt O14746); assay: Residual activity of human TERT in H1299 cells at 1 uM after 24 hrs by SEAP reporter gene assay
# [7] = molecular target: Telomerase reverse transcriptase (Homo sapiens) (UniProt O14746); assay: Residual activity of human TERT in H1299 cells at 10 uM after 24 hrs by SEAP reporter gene assay
# Telomerase reverse transcriptase (Homo sapiens), sequence (O14746 whole entry): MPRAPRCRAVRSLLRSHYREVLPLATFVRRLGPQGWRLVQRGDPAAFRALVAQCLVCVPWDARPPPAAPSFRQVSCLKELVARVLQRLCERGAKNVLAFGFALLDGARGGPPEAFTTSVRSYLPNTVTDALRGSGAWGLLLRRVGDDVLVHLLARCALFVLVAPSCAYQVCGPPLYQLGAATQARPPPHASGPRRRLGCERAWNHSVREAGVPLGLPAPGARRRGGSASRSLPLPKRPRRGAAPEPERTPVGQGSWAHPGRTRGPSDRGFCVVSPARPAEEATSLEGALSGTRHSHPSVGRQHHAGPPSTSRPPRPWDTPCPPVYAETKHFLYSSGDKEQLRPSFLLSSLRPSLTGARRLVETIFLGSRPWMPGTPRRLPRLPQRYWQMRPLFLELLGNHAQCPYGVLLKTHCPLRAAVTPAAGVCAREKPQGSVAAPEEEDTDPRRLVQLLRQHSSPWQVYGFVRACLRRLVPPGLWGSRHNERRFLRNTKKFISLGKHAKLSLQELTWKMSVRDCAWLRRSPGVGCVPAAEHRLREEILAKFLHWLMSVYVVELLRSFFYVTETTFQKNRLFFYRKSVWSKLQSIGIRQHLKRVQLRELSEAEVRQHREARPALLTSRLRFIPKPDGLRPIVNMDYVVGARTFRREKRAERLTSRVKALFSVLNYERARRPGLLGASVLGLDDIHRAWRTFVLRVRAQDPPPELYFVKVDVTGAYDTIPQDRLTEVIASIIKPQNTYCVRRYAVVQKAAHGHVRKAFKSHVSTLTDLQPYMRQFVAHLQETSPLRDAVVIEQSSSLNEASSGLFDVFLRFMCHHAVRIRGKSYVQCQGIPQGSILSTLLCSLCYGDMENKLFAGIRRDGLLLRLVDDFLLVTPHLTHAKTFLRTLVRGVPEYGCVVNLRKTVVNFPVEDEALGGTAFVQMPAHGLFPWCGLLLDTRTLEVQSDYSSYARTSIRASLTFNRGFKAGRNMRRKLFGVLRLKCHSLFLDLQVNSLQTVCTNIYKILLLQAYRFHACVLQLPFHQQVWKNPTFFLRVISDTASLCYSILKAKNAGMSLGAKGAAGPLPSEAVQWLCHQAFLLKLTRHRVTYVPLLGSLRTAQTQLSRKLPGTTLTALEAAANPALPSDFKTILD
SMILES,IC50 (PC-3),"growth, % of control at 1 µM [1]","growth, % of control at 10 µM [2]",residual activity [3],"growth, % of control at 100 µM [4]",inhibition [5],residual activity [6],residual activity [7]
O=C(CCl)Nc1ccc2c(c1NC(=O)c1ccccc1)C(=O)c1ccccc1C2=O,0.95 µM,101%,83%,15%,5%,inactive,96%,94%
O=C(CCl)Nc1ccc2c(c1NC(=O)c1ccccc1Cl)C(=O)c1ccccc1C2=O,3.09 µM,101%,6%,1%,0%,inactive,81%,5%
O=C(CCl)Nc1ccc2c(c1NC(=O)c1cccs1)C(=O)c1ccccc1C2=O,2.64 µM,0%,2%,2%,0%,inactive,5%,3%
Cc1ccc(C(=O)Nc2c(NC(=O)CN(C)CCc3ccccn3)ccc3c2C(=O)c2ccccc2C3=O)cc1,6.68 µM,90%,46%,22%,1%,inactive,94%,11%
Cc1ccc(C(=O)Nc2c(NC(=O)CN(C)CC3OCCO3)ccc3c2C(=O)c2ccccc2C3=O)cc1,1.46 µM,104%,88%,10%,3%,inactive,100%,76%
Cc1ccc(C(=O)Nc2c(NC(=O)CN3CCN(CCO)CC3)ccc3c2C(=O)c2ccccc2C3=O)cc1,2.07 µM,71%,44%,0%,0%,inactive,76%,8%
O=C(CCl)Nc1ccc2c(c1NC(=O)c1ccno1)C(=O)c1ccccc1C2=O,3.78 µM,105%,3%,1%,0%,inactive,92%,4%
O=C(CCl)Nc1ccc2c(c1NC(=O)c1ccco1)C(=O)c1ccccc1C2=O,2.44 µM,80%,0%,2%,2%,inactive,84%,2%
Cc1cccc(C(=O)Nc2c(NC(=O)CCl)ccc3c2C(=O)c2ccccc2C3=O)c1,3.79 µM,72%,0%,0%,0%,inactive,116%,0%
Cc1ccc(C(=O)Nc2c(NC(=O)CN3CCN(c4ccccn4)CC3)ccc3c2C(=O)c2ccccc2C3=O)cc1,> 20 µM,105%,100%,9%,6%,inactive,97%,64%
O=C(CCl)Nc1ccc2c(c1NC(=O)c1ccccc1F)C(=O)c1ccccc1C2=O,> 20 µM,78%,2%,2%,0%,inactive,105%,5%
O=C(CCl)Nc1ccc2c(c1NC(=O)c1cccc(C(F)(F)F)c1)C(=O)c1ccccc1C2=O,5.68 µM,94%,5%,0%,3%,inactive,99%,4%
O=C(CCl)Nc1ccc2c(c1NC(=O)c1ccccc1C(F)(F)F)C(=O)c1ccccc1C2=O,3.42 µM,93%,3%,2%,0%,inactive,93%,4%
O=C(CCCCl)Nc1ccc2c(c1NC(=O)CCCCl)C(=O)c1ccccc1C2=O,3.94 µM,103%,79%,15%,19%,inactive,113%,92%
O=C(CCl)Nc1ccc2c(c1NC(=O)c1ccc(Cl)cc1)C(=O)c1ccccc1C2=O,> 20 µM,92%,5%,4%,4%,inactive,98%,6%
Cc1ccc(C(=O)Nc2c(NC(=O)CN3CCCCC3)ccc3c2C(=O)c2ccccc2C3=O)cc1,> 20 µM,86%,70%,8%,10%,inactive,85%,70%
COc1cccc2c1C(=O)c1c(O)c3c(c(O)c1C2=O)C[C@@](O)(C(=O)CO)C[C@@H]3O[C@H]1C[C@H](N)[C@H](O)[C@H](C)O1 [DOXORUBICIN],0.25 µM,–,–,–,–,–,–,–
Cc1ccc(C(=O)Nc2c(NC(=O)CN3CCN(c4ncccn4)CC3)ccc3c2C(=O)c2ccccc2C3=O)cc1,> 20 µM,102%,91%,19%,59%,inactive,87%,79%
Cc1ccccc1C(=O)Nc1c(NC(=O)CCl)ccc2c1C(=O)c1ccccc1C2=O,3.67 µM,73%,0%,0%,0%,inactive,98%,0%
O=C(CCl)Nc1ccc2c(c1NC(=O)CCl)C(=O)c1ccccc1C2=O,1.19 µM,8%,0%,13%,0%,inactive,15%,13%
O=C1c2c(O)ccc(O)c2C(=O)c2c(NCCNCCO)ccc(NCCNCCO)c21 [MITOXANTRONE],0.29 µM,–,–,–,–,–,–,–
